As usually defined, the IC50 is the concentration that inhibits the measured activity by half. Read a high IC50 as weaker potency.

Drawing on ChEMBL document CHEMBL1138747, “Synthesis and structure--activity relationship in a class of indolebutylpiperazines as dual 5-HT(1A) receptor agonists and serotonin reuptake inhibitors” (J Med Chem, 2004), this text covers IC50 and ED50 for 1 compound.

Molecules are shown by their SMILES.

Assay [1] has as its target 5-hydroxytryptamine receptor 7 (Rattus norvegicus, UniProt P32305). Put plainly: Inhibition of rat hydroxytryptamine 7 receptor.
Assay [2] concerns the target T1, Adrenergic receptor alpha-2 (Homo sapiens, UniProt P08913+P18825+P18089).
T1 sequence (P08913 whole entry): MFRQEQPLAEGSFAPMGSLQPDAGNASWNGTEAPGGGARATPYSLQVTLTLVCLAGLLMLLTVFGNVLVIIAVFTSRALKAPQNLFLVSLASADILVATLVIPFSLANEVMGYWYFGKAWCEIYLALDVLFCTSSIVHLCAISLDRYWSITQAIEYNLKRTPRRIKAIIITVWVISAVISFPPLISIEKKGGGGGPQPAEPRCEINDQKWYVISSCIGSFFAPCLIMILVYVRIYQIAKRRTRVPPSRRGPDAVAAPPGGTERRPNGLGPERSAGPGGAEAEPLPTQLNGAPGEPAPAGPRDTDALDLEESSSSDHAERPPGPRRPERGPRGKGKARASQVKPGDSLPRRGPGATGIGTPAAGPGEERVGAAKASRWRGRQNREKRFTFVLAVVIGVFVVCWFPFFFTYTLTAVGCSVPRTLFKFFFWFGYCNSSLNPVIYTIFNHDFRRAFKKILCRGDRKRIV
T1 sequence (P18825 whole entry): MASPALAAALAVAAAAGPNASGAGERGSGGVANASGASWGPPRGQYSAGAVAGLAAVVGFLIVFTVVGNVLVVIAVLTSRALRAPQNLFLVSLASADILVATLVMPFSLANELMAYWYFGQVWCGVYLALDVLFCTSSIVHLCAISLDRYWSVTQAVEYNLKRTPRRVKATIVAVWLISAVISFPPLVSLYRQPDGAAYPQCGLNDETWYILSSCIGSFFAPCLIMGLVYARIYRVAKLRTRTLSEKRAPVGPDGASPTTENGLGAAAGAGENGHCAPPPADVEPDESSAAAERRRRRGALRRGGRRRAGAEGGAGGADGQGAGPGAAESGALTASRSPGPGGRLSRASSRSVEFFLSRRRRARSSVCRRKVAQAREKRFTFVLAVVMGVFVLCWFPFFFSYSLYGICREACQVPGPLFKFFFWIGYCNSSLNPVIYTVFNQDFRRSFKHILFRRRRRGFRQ
T1 sequence (P18089 whole entry): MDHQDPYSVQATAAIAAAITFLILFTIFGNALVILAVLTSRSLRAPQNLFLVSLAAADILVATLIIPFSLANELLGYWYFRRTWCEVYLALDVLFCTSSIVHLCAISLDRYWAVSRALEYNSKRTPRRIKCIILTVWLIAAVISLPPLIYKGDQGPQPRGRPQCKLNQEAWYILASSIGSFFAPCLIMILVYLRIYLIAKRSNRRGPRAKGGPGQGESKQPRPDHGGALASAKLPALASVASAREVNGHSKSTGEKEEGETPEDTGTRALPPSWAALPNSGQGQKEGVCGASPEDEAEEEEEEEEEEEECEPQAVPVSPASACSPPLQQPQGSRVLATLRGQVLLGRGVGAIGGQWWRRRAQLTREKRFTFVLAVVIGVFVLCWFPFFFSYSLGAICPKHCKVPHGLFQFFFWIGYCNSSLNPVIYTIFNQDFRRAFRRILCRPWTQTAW
The assay is described as follows: Inhibition of alpha-2-adrenergic receptor. The format is protein assay.

The target of assay [3] is 5-hydroxytryptamine receptor 1B (Rattus norvegicus, UniProt P28564). The assay is described as follows: Inhibition of rat hydroxytryptamine 1B receptor.
Assay [4] deals with 5-hydroxytryptamine receptor 1D (Rattus norvegicus, UniProt P28565). Put plainly: Inhibition of rat hydroxytryptamine 1D receptor.
Assay [5] has as its target 5-hydroxytryptamine receptor 2A (Rattus norvegicus, UniProt P14842). Put plainly: Inhibition of rat hydroxytryptamine 2A receptor.
Another assay concerns Rattus norvegicus. The assay is described as follows: Dose required to inhibit ultrasonic vocalisation on peroral administered. The format is functional. The following applies: po, read-out: ID50 (the source's name). In a few lines: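 Rat ultrasonic vocalization test. In a priming session, up to 10 grid-floor shocks were given (1.8 mA, 0.3 s, 20 s apart). Rats not vocalizing on three consecutive trials were excluded. Next day, rats were tested 2 h after dosing: five shocks, then vocalization duration recorded over 3 min. ID50 (dose for half-maximal inhibition) came from dose–response curves.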

5-hydroxytryptamine receptor 2A, sequence (P14842 whole entry): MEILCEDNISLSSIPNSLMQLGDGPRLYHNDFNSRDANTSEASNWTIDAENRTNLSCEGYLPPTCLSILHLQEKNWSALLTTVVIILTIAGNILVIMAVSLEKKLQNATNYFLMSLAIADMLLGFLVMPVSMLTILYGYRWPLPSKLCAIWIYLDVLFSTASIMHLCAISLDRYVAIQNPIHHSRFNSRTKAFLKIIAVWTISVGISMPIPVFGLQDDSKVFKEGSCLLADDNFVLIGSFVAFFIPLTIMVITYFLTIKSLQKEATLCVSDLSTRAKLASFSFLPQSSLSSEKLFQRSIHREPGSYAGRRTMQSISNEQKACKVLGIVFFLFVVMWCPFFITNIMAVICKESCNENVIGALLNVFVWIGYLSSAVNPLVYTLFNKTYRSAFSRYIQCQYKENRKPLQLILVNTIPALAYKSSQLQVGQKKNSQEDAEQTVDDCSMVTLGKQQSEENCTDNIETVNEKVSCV
5-hydroxytryptamine receptor 7, sequence (P32305 whole entry): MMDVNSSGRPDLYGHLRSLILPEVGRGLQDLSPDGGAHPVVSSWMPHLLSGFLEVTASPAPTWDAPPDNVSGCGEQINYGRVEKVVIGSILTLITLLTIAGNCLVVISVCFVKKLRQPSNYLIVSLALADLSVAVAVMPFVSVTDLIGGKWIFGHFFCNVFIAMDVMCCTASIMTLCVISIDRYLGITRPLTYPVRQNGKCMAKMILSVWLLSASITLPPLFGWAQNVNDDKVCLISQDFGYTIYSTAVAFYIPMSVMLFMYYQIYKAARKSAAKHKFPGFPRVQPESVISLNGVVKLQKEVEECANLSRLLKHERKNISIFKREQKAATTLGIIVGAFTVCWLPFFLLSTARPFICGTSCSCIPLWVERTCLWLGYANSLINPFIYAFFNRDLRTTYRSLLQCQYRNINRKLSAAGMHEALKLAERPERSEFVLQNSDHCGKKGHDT
5-hydroxytryptamine receptor 1D, sequence (P28565 whole entry): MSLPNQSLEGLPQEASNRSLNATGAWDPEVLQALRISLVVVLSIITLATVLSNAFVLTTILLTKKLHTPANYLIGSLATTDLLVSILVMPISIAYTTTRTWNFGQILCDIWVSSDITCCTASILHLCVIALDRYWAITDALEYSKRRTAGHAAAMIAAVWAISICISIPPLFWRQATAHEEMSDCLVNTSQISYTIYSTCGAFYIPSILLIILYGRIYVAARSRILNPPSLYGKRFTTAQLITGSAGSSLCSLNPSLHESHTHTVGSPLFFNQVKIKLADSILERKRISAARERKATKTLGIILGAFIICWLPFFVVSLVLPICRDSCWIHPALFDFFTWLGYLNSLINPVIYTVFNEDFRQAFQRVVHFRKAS
5-hydroxytryptamine receptor 1B, sequence (P28564 whole entry): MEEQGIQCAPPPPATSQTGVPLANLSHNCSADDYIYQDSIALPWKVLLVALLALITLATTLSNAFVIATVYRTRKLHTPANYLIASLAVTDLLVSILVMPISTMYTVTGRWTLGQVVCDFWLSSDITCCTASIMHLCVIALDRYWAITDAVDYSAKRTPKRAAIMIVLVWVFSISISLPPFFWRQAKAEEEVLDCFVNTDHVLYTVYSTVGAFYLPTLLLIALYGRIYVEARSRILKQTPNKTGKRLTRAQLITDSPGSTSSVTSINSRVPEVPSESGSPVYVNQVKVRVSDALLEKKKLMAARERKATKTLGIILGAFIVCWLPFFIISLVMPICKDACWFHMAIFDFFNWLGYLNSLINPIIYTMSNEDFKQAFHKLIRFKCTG

With `N#Cc1ccc2[nH]cc(CCCCN3CCN(c4ccc5oc(C(N)=O)cc5c4)CC3)c2c1` [VILAZODONE], the IC50 in assay [1] amounted to 3.9 µM; in assay [2], 6 µM; in assay [3], 5 µM; in assay [4], 4 µM; in assay [5], 1.51 µM. Also, the ED50 in the assay with Rattus norvegicus worked out at 13 mg/kg.
